Laboratory results as given in ChEMBL document CHEMBL4334546, “Discovery of N-(Indazol-3-yl)piperidine-4-carboxylic Acids as RORγt Allosteric Inhibitors for Autoimmune Diseases” (ACS Med Chem Lett, 2020).
Values after ≈ are worked out from the molar mass of the structure shown.

How the values were obtained:
[1] = Solubility of compound at pH 2; format: physicochemical; conditions: buffer
[2] = molecular target: T1, Nuclear receptor ROR-gamma (Homo sapiens, UniProt P51449); assay: Allosteric inhibition of recombinant His6-tagged RORgammat LBD (unknown origin) expressed in Escherichia coli BL21(DE3) assessed as inhibition of biotin-labelled SRC-1 peptide recruitment preincubated for 15 mins followed by biotin-labelled SRC-1 peptide addition and measured after overnight incubation by TR-FRET assay
T1 sequence (P51449 whole entry): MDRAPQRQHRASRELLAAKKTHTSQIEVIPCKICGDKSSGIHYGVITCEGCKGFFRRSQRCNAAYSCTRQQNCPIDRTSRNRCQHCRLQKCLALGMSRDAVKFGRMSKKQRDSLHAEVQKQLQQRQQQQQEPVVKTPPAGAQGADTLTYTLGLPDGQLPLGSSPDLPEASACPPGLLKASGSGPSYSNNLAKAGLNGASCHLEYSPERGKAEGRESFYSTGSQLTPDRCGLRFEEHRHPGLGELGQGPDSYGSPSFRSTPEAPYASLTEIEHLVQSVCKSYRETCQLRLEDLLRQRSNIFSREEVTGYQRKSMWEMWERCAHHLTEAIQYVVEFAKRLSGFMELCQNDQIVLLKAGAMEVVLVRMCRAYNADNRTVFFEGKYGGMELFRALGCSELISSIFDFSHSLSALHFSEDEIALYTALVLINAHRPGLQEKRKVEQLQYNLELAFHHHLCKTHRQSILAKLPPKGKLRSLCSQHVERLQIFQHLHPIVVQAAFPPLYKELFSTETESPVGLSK

[3] = Solubility of compound at pH 7.4; format: physicochemical; conditions: buffer
Mus musculus [4] = organism: Mus musculus; assay: animal or person; conditions: C57BL/6, 2 h, read-out: INH
[5] = Protein binding in rat plasma; format: ADME, cell-free; conditions: read-out: PPB (converted)
[6] = Plasma concentration in C57BL/6 mouse at 10 mg/kg administered as single dose after 2 hrs; format: ADME, organism-based
Summary of the method: (§1)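 Acute pharmacodynamic model: mice received single doses across a dose range, and in this study both plasma compound concentration and Bcl-xL expression in thymocytes were measured to follow RORγt inhibition.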

Mus musculus [7] = organism: Mus musculus; assay: animal or person; conditions: C57BL/6, 2 h, read-out: INH; remark: listed apart in the source
[8] = Protein binding in dog plasma; format: ADME, cell-free, Canis lupus familiaris; conditions: read-out: PPB (converted)
[9] = Clearance in Beagle dog at 0.25 mg/kg, iv or 0.5 mg/kg, po by LC-MS/MS analysis; format: ADME, organism-based, Canis lupus familiaris; conditions: in vivo
[10] = Oral bioavailability in Wistar Han rat at 1 mg/kg by LC-MS/MS analysis; format: ADME, organism-based; conditions: in vivo
[11] = Plasma concentration in C57BL/6 mouse at 1 mg/kg administered as single dose after 2 hrs; format: ADME, organism-based; summary of the method: as §1
[12] = Volume of distribution in Wistar Han rat at 0.5 mg/kg, iv or 1 mg/kg, po by LC-MS/MS analysis; format: ADME, organism-based; conditions: in vivo
[13] = Plasma concentration in C57BL/6 mouse at 100 mg/kg administered as single dose after 2 hrs; format: ADME, organism-based; summary of the method: as §1
[14] = Plasma concentration in C57BL/6 mouse at 30 mg/kg administered as single dose after 2 hrs; format: ADME, organism-based; summary of the method: as §1
[15] = molecular target: T1, Nuclear receptor ROR-gamma; assay: Allosteric inhibition of yeast GAL4 DNA domain-fused RORgammat LBD (97 to 518 residues) (unknown origin) expressed in HEK293T cells after 20 to 22 hrs by steady-glo luciferase assay; format: cell-based
[16] = Plasma concentration in C57BL/6 mouse at 3 mg/kg administered as single dose after 2 hrs; format: ADME, organism-based; summary of the method: as §1
Mus musculus [17] = organism: Mus musculus; assay: animal or person; conditions: C57BL/6, 2 h, read-out: INH; remark: listed apart in the source
[18] = Unbound clearance in Wistar Han rat at 0.5 mg/kg, iv or 1 mg/kg, po by LC-MS/MS analysis; format: ADME, organism-based; conditions: in vivo
[19] = molecular target: T1, Nuclear receptor ROR-gamma; assay: Allosteric inhibition of RORgammaT in IL-1B/IL-23/IL-2/IL-6/T-Activator CD3/28 Dynabeads-stimulated human PBMC cells assessed as reduction in Th17 differentiation by measuring reduction in IL-17A level incubated for 4 days post-cell stimulation by ELISA
Mus musculus [20] = organism: Mus musculus; assay: animal or person; conditions: C57BL/6, 2 h, read-out: INH; remark: listed apart in the source
[21] = Volume of distribution in Beagle dog at 0.25 mg/kg, iv or 0.5 mg/kg, po by LC-MS/MS analysis; format: ADME, organism-based, Canis lupus familiaris; conditions: in vivo
[22] = Clearance in Wistar Han rat at 0.5 mg/kg, iv or 1 mg/kg, po by LC-MS/MS analysis; format: ADME, organism-based; conditions: in vivo
[23] = Half life in Beagle dog at 0.25 mg/kg, iv or 0.5 mg/kg, po by LC-MS/MS analysis; format: ADME, organism-based, Canis lupus familiaris; conditions: in vivo
[24] = Half life in Wistar Han rat at 0.5 mg/kg, iv or 1 mg/kg, po by LC-MS/MS analysis; format: ADME, organism-based; conditions: in vivo
[25] = Oral bioavailability in Beagle dog at 0.5 mg/kg by LC-MS/MS analysis; format: ADME, organism-based, Canis lupus familiaris; conditions: in vivo
Mus musculus [26] = organism: Mus musculus; assay: animal or person; conditions: C57BL/6, 2 h, read-out: INH; remark: listed apart in the source
Mus musculus [27] = organism: Mus musculus; assay: animal or person; conditions: C57BL/6, 2 h
[28] = molecular target: T2, Peroxisome proliferator-activated receptor gamma (Homo sapiens, UniProt P37231); assay: Displacement of [3H]rosiglitazone from human recombinant PPARgamma LBD expressed in insect cells measured after 24 hrs by scintillation counting analysis
T2 sequence (P37231 whole entry): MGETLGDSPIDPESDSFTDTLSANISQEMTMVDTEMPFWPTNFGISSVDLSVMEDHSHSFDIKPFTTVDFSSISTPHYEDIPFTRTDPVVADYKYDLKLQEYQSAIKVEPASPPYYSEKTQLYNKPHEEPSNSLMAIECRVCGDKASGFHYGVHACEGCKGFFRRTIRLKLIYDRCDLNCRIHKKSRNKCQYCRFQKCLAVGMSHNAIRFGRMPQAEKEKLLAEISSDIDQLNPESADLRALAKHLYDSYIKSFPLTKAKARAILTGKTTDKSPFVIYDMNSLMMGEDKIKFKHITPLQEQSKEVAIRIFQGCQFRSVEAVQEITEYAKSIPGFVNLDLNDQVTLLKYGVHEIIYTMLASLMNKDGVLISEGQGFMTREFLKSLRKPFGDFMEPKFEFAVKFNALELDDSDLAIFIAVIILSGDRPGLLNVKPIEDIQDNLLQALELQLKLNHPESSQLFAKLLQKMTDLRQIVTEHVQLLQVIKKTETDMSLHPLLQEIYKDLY

O=C(O)c1ccc(-c2nn(C(=O)c3c(Cl)cccc3C(F)(F)F)c3cccnc23)c(F)c1
solubility [1]: < 2 µM
IC50 [2]: 6 nM
solubility [3]: 147 µM (≈ 68.2 µg/mL)
inhibition in vivo at 1 mg/kg (Mus musculus [4]): 17%
fraction unbound [5]: 0.013
concentration at 2 h [6]: 4.1 µM
inhibition in vivo at 30 mg/kg (Mus musculus [7]): 85%
fraction unbound [8]: 0.013
clearance [9]: 4.5 mL/min/kg
bioavailability [10]: 16%
concentration at 2 h [11]: 0.18 µM
Vd [12]: 0.8 L/kg
concentration at 2 h [13]: 254 µM
concentration at 2 h [14]: 51 µM
IC50 [15]: 90 nM
concentration at 2 h [16]: 0.73 µM
inhibition in vivo at 100 mg/kg (Mus musculus [17]): 74%
CL free [18]: 5846 mL/min/kg
IC50 [19]: 33 nM
inhibition in vivo at 3 mg/kg (Mus musculus [20]): 50%
Vd [21]: 0.4 L/kg
clearance [22]: 76 mL/min/kg
half-life [23]: 1.4 h
half-life [24]: 0.4 h
bioavailability [25]: 45%
inhibition in vivo at 10 mg/kg (Mus musculus [26]): 69%
IC50 (Mus musculus [27]): 710 nM
IC50 [28]: 2000 nM

O=C(O)c1ccc(-c2nn(C(=O)c3c(Cl)cccc3Cl)c3ccccc23)cc1
IC50 [2]: 5 nM
IC50 [15]: 400 nM

O=C(O)[C@@H]1CCN(c2nn(C(=O)c3c(Cl)cccc3C3CC3)c3cccc(F)c23)C[C@H]1O
solubility [1]: 28 µM (≈ 12.8 µg/mL)
solubility [3]: 153 µM (≈ 70.1 µg/mL)
fraction unbound [5]: 0.013
fraction unbound [8]: 0.003
clearance [9]: 1.4 mL/min/kg
bioavailability [10]: 35%
Vd [12]: 0.6 L/kg
CL free [18]: 1000 mL/min/kg
Vd [21]: 0.3 L/kg
clearance [22]: 13 mL/min/kg
half-life [23]: 3.1 h
half-life [24]: 3.7 h
bioavailability [25]: 65%
